Results on one compound are retold here after ChEMBL document CHEMBL4665779, “Novel 2-Substituted 3-Hydroxy-1,6-dimethylpyridin-4(1H)-ones as Dual-Acting Biofilm Inhibitors of Pseudomonas aeruginosa” (J Med Chem, 2020).

Each structure is given as a SMILES string. The source made the active and inactive calls. The rule behind the calls is not given here.

The subject of data set [1] is Pseudomonas aeruginosa. The data set can be described thus: Antibiofilm activity against Pseudomonas aeruginosa PAO1 assessed as inhibition of biofilm formation at 20 uM after 24 hrs by crystal violet staining based assay relative to control. The data set is classed as functional. The procedure, abridged: (§1)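 PAO1 (OD600 0.05) was cultured in ABTGC medium at 37 °C for 24 h with compound (1.25–20 μM for the dose series). Wells were PBS-washed three times, methanol-fixed for 30 min, air-dried, and stained with 0.1% crystal violet for 30 min. Stain was solubilized in 33% acetic acid and read at 570 nm. Compound stocks were […]. Run in triplicate.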

Data set [2] relates to Pseudomonas aeruginosa. In words: Inhibition of biofilm formation in multidrug resistant Pseudomonas aeruginosa 1167 at 5 uM relative to control. The data set is classed as functional.
Data set [3] relates to Pseudomonas aeruginosa. In words: Inhibition of biofilm formation in multidrug resistant Pseudomonas aeruginosa 1167 at 20 uM relative to control. The data set is classed as functional.
Data set [4] has as its system Pseudomonas aeruginosa. The data set can be described thus: Inhibition of biofilm formation in multidrug resistant Pseudomonas aeruginosa 1121 at 5 uM relative to control. It is filed as functional.
In data set [5] the test system is Pseudomonas aeruginosa. In words: Inhibition of biofilm formation in multidrug resistant Pseudomonas aeruginosa 1121 at 20 uM relative to control. It is filed as functional.
The subject of data set [6] is Pseudomonas aeruginosa. In words: Inhibition of biofilm formation in multidrug resistant Pseudomonas aeruginosa 1121 at 10 uM relative to control. The data set is classed as functional.
In data set [7] the test system is Pseudomonas aeruginosa. In words: Inhibition of swarming motility of Pseudomonas aeruginosa PAO1 measured after 16 hrs. It is filed as functional, organism-based. The conditions noted are these: dose microM 1.25-20, time 16.0 hrs. In short, it runs like this: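 LB plates with 0.5% agar, 0.5% casamino acids and 0.5% glucose contained compound at 0–20 μM. Plates were dried 1 h, then 1 μL PAO1 (OD600 1) was spotted on the centre. Incubation was 16 h at 37 °C; three independent experiments.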

Data set [8] concerns the target 3-(3-hydroxydecanoyloxy)decanoate synthase (Pseudomonas aeruginosa (strain ATCC 15692 / PAO1 / 1C / PRS 101 / LMG12228)) (UniProt Q51559). In words: Inhibition of rhlA fluorescence in Pseudomonas aeruginosa PAO1 transfected with GFP by measuring fluorescence intensity every 15 mins for 12 hrs by microtiter plate reader assay. The conditions noted are these: dose microM 1.25-20, time 12.0 hrs. The procedure, abridged:
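PAO1-gfp, PAO1-lasB-gfp, PAO1-rhlA-gfp or PAO1-pqsA-gfp reporters were grown overnight in LB, then diluted in ABTGC medium to OD600 0.02, with compound at 1.25–20 μM. Controls were 0.1% DMSO and a blank. OD600 and GFP fluorescence (ex 485/em 535 nm) were read every 15 min for at least 12 h at 37 °C; triplicate.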

Data set [9] has as its system Pseudomonas aeruginosa PAO1. The data set can be described thus: Induction of iron chelation in Pseudomonas aeruginosa PAO1 assessed as increase in intracellular pyoverdin level at 1.25 to 20 uM in presence of 50 uM FeCl3 by fluorescence microplate reader assay. It is filed as cell-based. The conditions noted are these: dose microM 1.25-20. In short, it runs like this: (§2)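 PAO1 overnight LB culture was diluted in ABTGC medium to OD600 0.02 ([…]), with compound at 0–20 μM, in medium containing 10 or 50 μM FeCl3. Plates were kept at 37 °C in a plate reader recording OD600, pyoverdine fluorescence (ex 400/em 447 nm) and pyochelin fluorescence (ex 350/em 430 nm). Triplicate.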

Data set [10] deals with Pseudomonas aeruginosa PAO1. The data set can be described thus: Induction of iron chelation in Pseudomonas aeruginosa PAO1 assessed as increase in intracellular pyoverdin level in presence of 10 uM FeCl3 by fluorescence microplate reader assay. The data set is classed as cell-based. The conditions noted are these: dose microM 1.25-20. The procedure, abridged:
as §2

Data set [11] can be described thus: Metal chelating activity assessed as negative logarithm of total free ferric ion concentration in a solution under biological conditions. The procedure, abridged:
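Fluorescence competition with CP645 (6 μM), quenched by Fe-NTA (2 μM) for 30 min before compound (60 μM) was added in Chelex-treated MOPS. Fluorescence was read after 48 h, with DFP as reference. pFe(III) was calculated from relative fluorescence as % = 11.743 pFe(III) − 169. Mean of three determinations.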

Data set [12] concerns Pseudomonas aeruginosa. In words: Antibiofilm activity against Pseudomonas aeruginosa PAO1 assessed as inhibition of biofilm formation after 24 hrs by SYTO 9/propidium iodide staining based confocal microscopic analysis. It is filed as functional, organism-based. The note with it: dose microM 1.25-20, time 24.0 hrs. The procedure, abridged:
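Biofilms were grown as in the crystal violet assay but on glass-bottom wells, with compound at 1.25–20 μM for 24 h at 37 °C against an untreated control. Wells were rinsed three times with PBS and stained for 15 min in the dark with 1 μM SYTO 9 and 10 μM propidium iodide. Confocal imaging used a 63× oil objective; triplicate.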

Data set [13] has as its system Pseudomonas aeruginosa. In words: Antibiofilm activity against Pseudomonas aeruginosa PAO1 assessed as inhibition of biofilm formation after 24 hrs by crystal violet staining based assay. The data set is classed as functional, organism-based. The note with it: dose microM 1.25-20, time 24.0 hrs. The procedure, abridged: as §1
The subject of data set [14] is Pseudomonas aeruginosa. In words: Antibiofilm activity against Pseudomonas aeruginosa PAO1 assessed as reduction in biofilm mass after 24 hrs by microtiter plate assay. It is filed as functional, organism-based. The conditions noted are these: dose microM 1.25-20, time 24.0 hrs. The procedure, abridged:
as §1

Data set [15] concerns Pseudomonas aeruginosa. In words: Antibiofilm activity against Pseudomonas aeruginosa PAO1 assessed as reduction in biofilm mass at 1.25 uM after 24 hrs by microtiter plate assay relative to control. It is filed as functional. Details: scale not given: the % may be the effect or the level left. The procedure, abridged:
as §1

A short description of data set [16]: Growth inhibition of Pseudomonas aeruginosa PAO1 at 512 uM by CLSI-based broth microdilution method. In short, it runs like this:
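Broth microdilution following CLSI standards: two-fold serial dilutions were made in Mueller-Hinton broth and inoculated with P. aeruginosa to a final OD600 of 0.05. The top final concentration is printed as […].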

On to `CCCCCCC(=O)NCc1c(O)c(=O)cc(C)n1C`, for which the inhibition at 20 µM in the data set on Pseudomonas aeruginosa [1] amounted to 68.7%; in the data set on Pseudomonas aeruginosa [3], 51.4%; in the data set with Pseudomonas aeruginosa [5], 23.2%. In addition, the inhibition at 5 µM came out at 43.7% with Pseudomonas aeruginosa [2] and 10.6% in the data set on Pseudomonas aeruginosa [4]. For the same compound, in the data set on Pseudomonas aeruginosa [6], the inhibition at 10 µM was determined as 4.41%. Further, the inhibition result (with Pseudomonas aeruginosa [7]; in data set [8]; with Pseudomonas aeruginosa [13]) was “Dose-dependent effect” each time. The outcome in [9] was inactive. For the same compound, the Activity result in data set [10] was “Dose-dependent effect”; in the data set on Pseudomonas aeruginosa [12] it was “Dose-dependent effect”; in the data set on Pseudomonas aeruginosa [14] it was “Dose-dependent effect”; in the data set on Pseudomonas aeruginosa [15], greater than 25%. Also, the pFe3+ in data set [11] amounted to 20.6. Besides, the “growth inhibition (GI)” value in data set [16] was “Non-Toxic”.
